# Test results: ChEMBL document CHEMBL1126152, “Fluoronaphthyridines as antibacterial agents. 4. Synthesis and structure-activity relationships of 5-substituted-6-fluoro-7-(cycloalkylamino)-1,4-dihydro-4-oxo-1,8- naphthyridine-3-carboxylic acids” (J Med Chem, 1992)
# Several values for one entry are separate records, joined by “and”; a condition that tells them apart may be missing. Equal entries are not always repeated.
# Tests used:
# [1] = (§1) Solubility was measured at PH - 7.2 buffer
# Bacteroides fragilis = assay: In vitro for antibacterial activity against […].; format: functional
# In short: (§2)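 MIC by serial 2-fold broth dilution in nutrient broth with an inoculum of 10^6 CFU/mL. Compound range was 0.0005–250 μg/mL. Plates were incubated 18 h at 37 °C. MIC was taken as the lowest concentration preventing visible growth.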
# Escherichia coli [2] = assay: Compound was tested for […] against Escherichia coli A 15119 after oral administration of drug in mice; format: functional; conditions: read-out: PD50
# In short: (§3)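 Mouse protection test against systemic infection. Compound was dissolved in sterile water and given orally to female OF1-strain Swiss mice weighing 18–25 g, with five mice per group.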
# Enterococcus faecalis = assay: In vitro for antibacterial activity against Enterococcus faecalis; format: functional; in short: as §2
# Escherichia coli [3] = assay: In vitro for antibacterial activity against Escherichia coli; format: functional; in short: as §2
# Enterobacter cloacae = assay: In vitro for antibacterial activity against Enterobacter cloacae; format: functional
# Klebsiella pneumoniae = assay: In vitro for antibacterial activity against Klebsiella pneumoniae; format: functional; in short: as §2
# Morganella morganii = assay: In vitro for antibacterial activity against Morganella morganii; format: functional; in short: as §2
# [4] = Lethal dose was determined in OF1-strain female Swiss mice after intra venous administration of the drug; conditions: mouse, in vivo, iv
# [5] = Lethal dose was determined in OF1-strain female Swiss mice after oral administration of the drug; conditions: mouse, in vivo
# Pseudomonas aeruginosa [6] = assay: In vitro for antibacterial activity against Pseudomonas aeruginosa; format: functional; in short: as §2
# Pseudomonas aeruginosa [7] = assay: animal or person; format: functional; conditions: in Mus musculus, po, read-out: PD50
# Proteus mirabilis = assay: In vitro for antibacterial activity against Proteus mirabilis; format: functional; in short: as §2
# Staphylococcus aureus [8] = assay: animal or person; format: functional; conditions: in Mus musculus, po, read-out: PD50
# Serratia marcescens = assay: In vitro for antibacterial activity against Serratia marcescens; format: functional; in short: as §2
# Streptococcus pneumoniae [9] = assay: Antibacterial activity against Streptococcus pneumoniae; format: functional
# Staphylococcus aureus [10] = assay: Antibacterial activity against Staphylococcus aureus; format: functional
# Streptococcus pneumoniae [11] = assay: animal or person; format: functional; conditions: in Mus musculus, po, read-out: PD50
# [12] = Partition coefficient (logD); conditions: octanol/water
# [13] = % dose recovered in mouse urine; conditions: % recovery
# Staphylococcus = assay: Compound was tested for […] against Staphylococcus aureus A 15090 after oral administration of drug in mice; format: functional; conditions: read-out: PD50; in short: as §3
# Mus musculus [14] = organism: Mus musculus; conditions: in vivo
# [15] = Max plasma concentration was measured by 40 mg/kg dose of peroral administration.; format: ADME, organism-based; design: dose 40 mg/kg, route oral; conditions: po
# In short: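 Mice were dosed orally at 40 mg/kg, and compound levels were measured in blood. Values came from duplicate or triplicate experiments and are stated as accurate to ±50%.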
# in vivo [16] = conditions: mouse, plasma
# in vivo [17] = conditions: mouse, plasma, T1/2
# Escherichia coli [18] = assay: Compound was tested for […] against Escherichia coli A 15119 after oral administration of drug in mice, value in the parenthesis indicates 95% confidence limits; format: functional; conditions: read-out: PD50; in short: as §3
# Pseudomonas aeruginosa [19] = assay: Compound was tested for […] against Pseudomonas aeruginosa A 9843 after oral administration of drug in mice, value in the parenthesis indicates 95% confidence limits; format: functional; conditions: read-out: PD50; in short: as §3
# Streptococcus pneumoniae [20] = assay: Compound was tested for efficacy on systemic infection against Streptococcus pneumoniae A 9585 after oral administration of drug in mice, value in the parenthesis indicates 95% confidence limits
# Mus musculus [21] = organism: Mus musculus; conditions: in vivo; remark: listed apart in the source
# [22] = as §1; format: physicochemical
# In short: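 Excess solid was shaken overnight at 22 °C in pH 7.2 buffer for injection, then filtered. The diluted filtrate was assayed by HPLC with UV detection.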
Structure (SMILES),solubility [1] [µg/mL],MIC (Bacteroides fragilis) [µg/mL],ED50 (Escherichia coli [2]) [mg/kg],MIC (Enterococcus faecalis) [µg/mL],MIC (Escherichia coli [3]) [µg/mL],MIC (Enterobacter cloacae) [µg/mL],MIC (Klebsiella pneumoniae) [µg/mL],MIC (Morganella morganii) [µg/mL],LD50 [4] [mg/kg],LD50 [5] [mg/kg],MIC (Pseudomonas aeruginosa [6]) [µg/mL],ED50 (Pseudomonas aeruginosa [7]) [mg/kg],MIC (Proteus mirabilis) [µg/mL],ED50 (Staphylococcus aureus [8]) [mg/kg],MIC (Serratia marcescens) [µg/mL],MIC (Streptococcus pneumoniae [9]) [µg/mL],MIC (Staphylococcus aureus [10]) [µg/mL],ED50 (Streptococcus pneumoniae [11]) [mg/kg],logD [12],other results
Cc1c(F)c(N2CC3CC2CN3)nc2c1c(=O)c(C(=O)O)cn2C1CC1 (stereo not given),20,1,0.9,0.13,0.002,0.002,0.002,0.016,131,1750,0.25,2.7,0.016,5.4,0.03,0.13,0.002,43,0.48,–
Cc1c(F)c(N2CC[C@H](N)C2)nc2c1c(=O)c(C(=O)O)cn2-c1ccc(F)cc1F,50,0.25,1.8,0.06,0.002,0.002,0.002,0.03,84,2500,0.25,2.2,0.008,1.7,0.03,0.03,0.002,7.9,1.22,–
Cc1c(F)c(N2CCNCC2)nc2c1c(=O)c(C(=O)O)cn2C1CC1,–,32,1.2,1,0.008,0.03,0.02,0.06,–,–,0.5,5.6,0.13,–,0.13,1,0.03,> 50,–,dose excreted [13]: 12%; ED50 (Staphylococcus): 9.6 mg/kg; T1/2 (Mus musculus [14]): 2.73 h and 1.23 h
Cc1c(F)c(N2CC[C@H](N)C2)nc2c1c(=O)c(C(=O)O)cn2C(C)(C)C,570,4,–,0.13,0.004,0.03,0.03,0.06,–,–,1,25,0.06,–,0.13,0.25,0.004,> 25,1.14,Cmax [15]: 7000 ng/mL; dose excreted [13]: 7%; ED50 (Staphylococcus): 4.1 mg/kg; Cmax (in vivo [16]): 7000 ng/mL; half-life (in vivo [17]): 2.83 h
Cc1c(F)c(N2CC3CC2CN3)nc2c1c(=O)c(C(=O)O)cn2-c1ccc(F)cc1F (stereo not given),50,4,–,0.13,0.008,0.03,0.06,0.13,–,–,0.5,1.6,0.06,0.7,0.13,0.06,0.008,–,0.59,dose excreted [13]: 11%; T1/2 (Mus musculus [14]): 2.08 h; Cmax (in vivo [16]): 20000 ng/mL; half-life (in vivo [17]): 2.38 h
O=C(O)c1cn(-c2ccc(F)cc2F)c2nc(N3CC4CC3CN4)c(F)cc2c1=O (stereo not given),–,1,–,0.5,0.004,0.016,0.008,0.06,–,–,0.25,2.7,0.03,9.5,0.06,0.25,0.016,–,–,dose excreted [13]: 7%; T1/2 (Mus musculus [14]): 1.48 h; half-life (in vivo [17]): 1.72 h
CC(C)(CF)n1cc(C(=O)O)c(=O)c2cc(F)c(N3CC[C@H](N)C3)nc21,–,16,–,4,0.03,0.13,0.03,0.06,–,–,1,–,0.5,–,0.25,0.03,0.03,–,-0.56,–
CC(C)(C)n1cc(C(=O)O)c(=O)c2cc(F)c(N3CCNCC3)nc21,820,8,–,1,0.02,0.06,0.03,0.06,–,–,0.5,–,0.13,–,0.06,1,0.06,–,-0.33,–
CC(C)(C)n1cc(C(=O)O)c(=O)c2cc(F)c(N3CC4CC3CN4)nc21 (stereo not given),80,4,–,0.5,0.008,0.02,0.02,0.06,303,5000,0.25,–,0.06,1.6,0.06,0.13,0.003,–,–,dose excreted [13]: 34%; ED50 (Escherichia coli [18]): 1.8 mg/kg; ED50 (Pseudomonas aeruginosa [19]): 4.7 mg/kg; T1/2 (Mus musculus [14]): 1.58 h; Cmax (in vivo [16]): 10000 ng/mL; half-life (in vivo [17]): 1.6 h; PD50 (Streptococcus pneumoniae [20]): 29.7 mg/kg
CN[C@H]1CCN(c2nc3c(c(C)c2F)c(=O)c(C(=O)O)cn3-c2ccc(F)cc2F)C1,10,2,2.7,0.25,0.016,0.03,0.016,0.06,94,2500,1,1.8,0.13,1.8,0.25,0.06,0.008,4.1,1.38,AUC (Mus musculus [21]): 32000 ng·h/mL
Cc1c(F)c(N2CC[C@H](N)C2)nc2c1c(=O)c(C(=O)O)cn2-c1ccc(F)cc1,80,–,4.9,0.06,0.002,0.002,0.002,0.008,94,2500,0.25,2.9,0.008,4.2,0.03,0.03,0.004,14.4,0.91,–
Cc1c(F)c(N2CC3CCC2CN3)nc2c1c(=O)c(C(=O)O)cn2-c1ccc(F)cc1F (stereo not given),10,4,–,0.25,0.008,0.008,0.008,0.13,24,2500,0.5,1.4,0.13,5.4,0.5,0.06,0.008,9.5,0.4,–
CCn1cc(C(=O)O)c(=O)c2c(C)c(F)c(N3CC[C@H](N)C3)nc21,–,–,–,2,0.002,0.008,0.016,0.03,–,–,1,–,0.13,–,0.13,0.5,0.016,–,–,solubility [22]: 30 µg/mL
CCc1c(F)c(N2CC[C@H](N)C2)nc2c1c(=O)c(C(=O)O)cn2C1CC1,70,1,–,16,0.25,0.25,0.25,0.5,–,–,4,–,2,–,0.5,1,1,–,1.37,–
O=C(O)c1cn(C2CC2)c2nc(N3CCNCC3)c(F)cc2c1=O,–,–,0.4,8,0.03,0.06,0.06,0.06,–,–,0.5,3.6,0.25,–,0.25,–,0.25,–,–,ED50 (Staphylococcus): 7 mg/kg
O=C(O)c1cn(C2CC2)c2cc(N3CCNCC3)c(F)cc2c1=O [CIPROFLOXACIN],–,4,1.2,0.5,–,–,0.06,–,–,–,–,2.6,–,–,0.03,0.25,0.13,> 50,–,ED50 (Staphylococcus): 8 mg/kg
NC1CCN(c2nc3c(cc2F)c(=O)c(C(=O)O)cn3-c2ccc(F)cc2F)C1 (stereo not given) [TOSUFLOXACIN],20,1,1.8,0.25,0.004,0.03,0.016,0.06,81,2500,0.25,2.9,0.03,–,0.13,0.06,0.016,11.4,0.1,ED50 (Staphylococcus): 2.1 mg/kg; T1/2 (Mus musculus [14]): 1.38 h; half-life (in vivo [17]): 2.4 h
